Measurements taken from publication PMC8867396 (Nature, 2021).
Like-named read-outs stand apart in the source and are kept apart here.

Key:
[1] = Pharmacokinetics in male CD-1 mice, plasma and brain; format: in vivo; settings: 10 mg/kg subcutaneous
[2] = test system: SNI mice; assay: Spared nerve injury; format: in vivo; settings: for anti-allodynic effect, mechanical thresholds versus vehicle: systemic (subcutaneous) administration to SNI mice
Outline: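 Spared nerve injury under isoflurane: two sciatic branches ligated and transected, sural nerve intact; mice tested 7–14 days later. Test compound (10, 20 or 30 mg/kg) or vehicle (saline, cyclodextrin, kolliphor) given subcutaneously, random assignment. Hindpaw von Frey thresholds by up-down method at 1, 24, 48 h. Thresholds normalized to each mouse's post-SNI baseline; n = 5–10; ANOVA with Dunnett's test.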

[3] = molecular target: σ1 receptor (Homo sapiens, UniProt Q99720); assay: Competition binding versus σ1 receptor; settings: read-out: Ki (nM) σ1
[4] = molecular target: human σ2 receptor (Homo sapiens, UniProt Q5BJF2); assay: Competition binding of [3H]-DTG in Expi293 membranes expressing σ2 receptor; settings: for Selectivity (σ1/σ2): ratio of σ1 Ki to σ2 Ki
Outline: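 σ2-expressing Expi293 membranes were made by osmotic lysis (20 mM HEPES pH 7.5, 2 mM MgCl2), spun at 20,000 × g, and kept in 50 mM Tris pH 8.0 at −80 °C. Assay buffer: 50 mM Tris pH 8.0, 0.1% BSA, 10 nM [3H]-DTG and graded competitor; 37 °C, 90 min. 10 μM haloperidol set nonspecific binding. Filtration, scintillation counting; Ki by Cheng-Prusoff using measured probe Kd.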

[5] = test system: σ2 mutants (His21, Gln77); assay: Competition binding in σ2 receptor mutants disrupting water coordination; set-up: species or system human
Outline: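 Expi293 membranes carrying wild-type or mutant σ2 (lysed osmotically in 20 mM HEPES pH 7.5, 2 mM MgCl2; pellet at 20,000 × g), in 50 mM Tris pH 8.0, 0.1% BSA, with 10 nM [3H]-DTG and graded competitor. Incubated 37 °C, 90 min, shaking. Filtered on PEI-soaked glass fibre, scintillation counted. Nonspecific binding with 10 μM haloperidol. Ki by Cheng-Prusoff; three technical replicates, mean ± SEM.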

[6] = test system: mice; assay: Rotarod; format: in vivo; settings: 1 hour or 24 hours post-injection; Z1665845742 10 mg/kg, Z4857158944 20 mg/kg, Z4446724338 10 mg/kg
[7] = read-out: Ki (nM) σ2, competition with 10 nM [3H]-DTG

Sequence of human σ2 receptor (Q5BJF2 whole entry): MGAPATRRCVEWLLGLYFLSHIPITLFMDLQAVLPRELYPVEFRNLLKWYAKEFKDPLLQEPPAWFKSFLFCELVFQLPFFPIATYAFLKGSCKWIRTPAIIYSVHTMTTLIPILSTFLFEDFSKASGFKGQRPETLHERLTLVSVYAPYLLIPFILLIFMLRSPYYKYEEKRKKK
Sequence of σ1 receptor (Q99720 whole entry, species assumed): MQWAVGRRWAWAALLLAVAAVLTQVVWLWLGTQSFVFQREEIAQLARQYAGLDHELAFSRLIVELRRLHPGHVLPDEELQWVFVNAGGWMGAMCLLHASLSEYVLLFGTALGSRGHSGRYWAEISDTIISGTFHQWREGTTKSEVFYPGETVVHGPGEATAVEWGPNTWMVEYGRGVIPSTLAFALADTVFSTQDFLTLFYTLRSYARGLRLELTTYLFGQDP

Structure (SMILES) | Ki [3] | Selectivity (σ1/σ2) [4] | Ki [4, 7] | also measured
COc1cccc2c1CCCC2CCCN1CCN(C2CCCCC2)CC1 (stereo not shown) [PB28, reference compound] | – | – | – | AUC0→t (AUClast) ([1]; brain): 229000 ng·min/mL (g); AUC0→∞ (AUCinf_obs) ([1]; brain): 240000 ng·min/mL (g); Cmax ([1]; brain): 948 ng/mL (g); Kel (Lambda_z) ([1]; brain): 0.00706 min⁻¹; T1/2 (HL_Lambda_z) ([1]; brain): 1.64 h; Tmax ([1]; brain): 1 h; AUC0→t (AUClast) ([1]; plasma): 8640 ng·min/mL (g); AUC0→∞ (AUCinf_obs) ([1]; plasma): 45900 ng·min/mL (g); Cmax ([1]; plasma): 42 ng/mL (g); Kel (Lambda_z) ([1]; plasma): 0.000937 min⁻¹; T1/2 (HL_Lambda_z) ([1]; plasma): 12.3 h; Tmax ([1]; plasma): 1 h; mice in which anti-allodynic effects were observed ([2]; systemic injection, 30 mg/kg): 60%
N/C(=N\Cc1ccc(F)cc1Br)NCC1CCC1 [ZINC000170908795] | 32.7 nM | 4.9 | 6.7 nM | –
CC1CCC(O)(CN2CC(Cc3ccc(F)c(F)c3)C2)CC1 (stereo not shown) [ZINC000548355486] | 4.9 nM | 2 | 2.4 nM | –
CC(C)(NCc1ccc2c(c1)OCCO2)[C@H](O)c1ccccc1 [ZINC000895657866] | 990 nM | 46 | 21.4 nM | –
C1=C(c2c[nH]c3ccccc23)CCN(CCCc2ccccc2)C1 [Z295861754] | – | – | – | decrease in σ2 affinity ([4]; versus parent Z1241145220): 8 fold
Cc1ccc(CC2CN(CC3(O)CCSCC3)C2)cc1 [ZINC000656714762] | 4.6 nM | 0.1 | 67.8 nM | –
CC[C@@H](CO)N1CCC(CCc2ccc(F)cc2F)CC1 [ZINC001460312963] | 1.7 nM | 0.3 | 5.2 nM | –
C[C@@H](C(=O)N(C)Cc1cccc(F)c1)N1CC=C(c2c[nH]c3ncccc23)CC1 [ZINC000533478938] | 1470 nM | 43 | 34.5 nM | –
O[C@@]1(CNCc2cccc3c2OCC3)CCc2ccccc21 [ZINC000921927365] | 1190 nM | 18 | 67.3 nM | –
c1ccc(CCCN2CCC(c3nnc4ccccn34)CC2)cc1 [Z163048780] | – | – | – | Ki ([4]; read-out: σ2 Ki (affinity)): > 10000 nM
O[C@@H](COCc1ccccc1F)CN1CC(Cc2ccccc2C(F)(F)F)C1 [ZINC001254761628] | 53 nM | 11.3 | 4.7 nM | –
Cc1ccc([C@H]2CCN(CC3(O)CCC3)C2)c(C)c1 [ZINC000348332392] | 2.9 nM | 0.1 | 33.7 nM | –
C[C@@H](c1ccccc1)[C@@H](O)CN1CCC(c2c[nH]c3ncccc23)CC1 [ZINC000450573233] | 128 nM | 30 | 4.3 nM | –
Cc1ccc(CCC2CCN(C(=O)CN3C[C@@H]4CC[C@@H](O)[C@H]4C3)CC2)cc1 [ZINC000544117725] | 16.2 nM | 1.6 | 10 nM | –
CCCN1CCC=C(c2cc(-c3ccc(C)cc3)no2)C1 [PD-144418] | – | – | – | anti-allodynic effect, mechanical thresholds versus vehicle [2]: anti-allodynia; anti-allodynia 24 or 48 hours post-injection ([2]; tested at 1, 24 and 48 hours after dosing): not sustained
C1=C(c2c[nH]c3ncccc23)CCN(CCCc2ccccc2)C1 [Z1241145220] | – | – | – | reduction of affinity on mutation ([5]; Gln77 mutant versus wild-type σ2): about 10 fold; reduction of affinity on mutation ([5]; His21 mutant versus wild-type σ2): about 10 fold; Ki ([4]; read-out: σ2 Ki (affinity)): 3.7 nM
OC(CCc1ccccc1)CN1CCC(c2nnc3ccccn23)CC1 (stereo not shown) [Z1665798906] | – | – | – | σ2 activity in words [4]: σ2 inactive
Fc1c(CN2CCN(C[C@@H]3CCCO3)CC2)ccc(Br)c1Cl [ZINC001237901728] | 1.6 nM | 0.1 | 27 nM | –
CC(C)CCO[C@@H]1CCN(C[C@H]2CC3(CCCCC3)CO2)C1 [ZINC001196519317] | 13.4 nM | 5.6 | 2.4 nM | –
OC(CCc1ccccc1)CN1CC=C(c2c[nH]c3ncccc23)CC1 (stereo not shown) [Z1665845742] | – | – | – | selectivity for σ2 over σ1 [4]: 47 fold; Ki ([4]; read-out: σ2 Ki (affinity)): 5 nM; AUC0→t (AUClast) ([1]; brain): 436000 ng·min/mL (g); AUC0→∞ (AUCinf_obs) ([1]; brain): 509000 ng·min/mL (g); Cmax ([1]; brain): 3150 ng/mL (g); Kel (Lambda_z) ([1]; brain): 0.000928 min⁻¹; T1/2 (HL_Lambda_z) ([1]; brain): 12.4 h; Tmax ([1]; brain): 0.333 h; AUC0→t (AUClast) ([1]; plasma): 99000 ng·min/mL (g); AUC0→∞ (AUCinf_obs) ([1]; plasma): 112000 ng·min/mL (g); Cmax ([1]; plasma): 968 ng/mL (g); Kel (Lambda_z) ([1]; plasma): 0.00374 min⁻¹; T1/2 (HL_Lambda_z) ([1]; plasma): 3.08 h; Tmax ([1]; plasma): 0.333 h; sedation or motor impairment on the rotarod [6]: No sedation or motor impairment; anti-allodynic effect, mechanical thresholds versus vehicle [2]: anti-allodynic
